Measured values taken from ChEMBL document CHEMBL4689842, “EUbOPEN Chemogenomics Library wave 1” (2021).

Test system: U2OS
Test: Multiplex assay against U2OS
Assay type: toxicity, cell-based
Conditions: human
Method in brief: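 Cells were classed with CellPathfinder machine-learning gating, first as Hoechst high-intensity objects or normal cells, then (normal cells) as healthy, pyknosed or fragmented nuclei, and finally (pyknosed cells) as mitotic or apoptotic. Staining of live cells at seeding used Hoechst33342, BioTracker Green Microtubule Cytoskeleton Dye, MitoTracker Red and Annexin V Alexa Fluor 680, with imaging on a CQ1 microscope at 37°C and 5% CO2 after compound addition. Tubulin, mitochondrial-mass and membrane-permeability phenotypes are per cents of healthy-nucleus cells.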

[1] = 12 h, 1 µM, compound concentration 1 uM, replicate 1
[2] = 12 h, 1 µM, compound concentration 1 uM, replicate 2
[3] = 12 h, 10 µM, compound concentration 10 uM, replicate 1
[4] = 12 h, 10 µM, compound concentration 10 uM, replicate 2
[5] = 24 h, 1 µM, compound concentration 1 uM, replicate 1
[6] = 24 h, 1 µM, compound concentration 1 uM, replicate 2
[7] = 24 h, 10 µM, compound concentration 10 uM, replicate 1
[8] = 24 h, 10 µM, compound concentration 10 uM, replicate 2
[9] = 48 h, 1 µM, compound concentration 1 uM, replicate 1
[10] = 48 h, 1 µM, compound concentration 1 uM, replicate 2
[11] = 48 h, 10 µM, compound concentration 10 uM, replicate 1
[12] = 48 h, 10 µM, compound concentration 10 uM, replicate 2

CCc1cc2c(cc1CC)CC(NC[C@H](O)c1ccc(O)c3[nH]c(=O)ccc13)C2 [INDACATEROL]
Population Apoptotic (%) [1]: 41% | Population Fragmented Nuclei (%) [1]: 10% | Population Healthy Nuclei (%) [1]: 76% | Population Hoechst High Intensity Objects (%) [1]: 7% | Population Membrane Permeable-Phenotype (%) [1]: 2% | Population Mitochondria Different-Phenotype (%) [1]: 10% | Population Mitotic Cells (%) [1]: 58% | Population Normal (%) [1]: 92% | Population Pyknosed Nuclei (%) [1]: 13% | Population Tubulin-Different-Phenotype (%) [1]: 11% | Total Cell Count [1]: 185 | Population Apoptotic (%) [2]: 33% | Population Fragmented Nuclei (%) [2]: 3% | Population Healthy Nuclei (%) [2]: 92% | Population Membrane Permeable-Phenotype (%) [2]: 1% | Population Mitochondria Different-Phenotype (%) [2]: 11% | Population Mitotic Cells (%) [2]: 66% | Population Pyknosed Nuclei (%) [2]: 4% | Population Tubulin-Different-Phenotype (%) [2]: 14% | Total Cell Count [2]: 71 | Population Fragmented Nuclei (%) [3]: 18% | Population Healthy Nuclei (%) [3]: 54% | Population Hoechst High Intensity Objects (%) [3]: 4% | Population Membrane Permeable-Phenotype (%) [3]: 22% | Population Mitochondria Different-Phenotype (%) [3]: 95% | Population Normal (%) [3]: 95% | Population Pyknosed Nuclei (%) [3]: 27% | Population Tubulin-Different-Phenotype (%) [3]: 90% | Total Cell Count [3]: 139 | Population Apoptotic (%) [4]: 68% | Population Fragmented Nuclei (%) [4]: 15% | Population Healthy Nuclei (%) [4]: 64% | Population Hoechst High Intensity Objects (%) [4]: 6% | Population Membrane Permeable-Phenotype (%) [4]: 23% | Population Mitochondria Different-Phenotype (%) [4]: 98% | Population Mitotic Cells (%) [4]: 31% | Population Normal (%) [4]: 93% | Population Pyknosed Nuclei (%) [4]: 19% | Population Tubulin-Different-Phenotype (%) [4]: 88% | Total Cell Count [4]: 71 | Population Apoptotic (%) [5]: 36% | Population Fragmented Nuclei (%) [5]: 11% | Population Healthy Nuclei (%) [5]: 74% | Population Hoechst High Intensity Objects (%) [5]: 6% | Population Membrane Permeable-Phenotype (%) [5]: 2% | Population Mitochondria Different-Phenotype (%) [5]: 11% | Population Mitotic Cells (%) [5]: 63% | Population Normal (%) [5]: 93% | Population Pyknosed Nuclei (%) [5]: 13% | Population Tubulin-Different-Phenotype (%) [5]: 9% | Total Cell Count [5]: 184 | Population Apoptotic (%) [6]: 14% | Population Fragmented Nuclei (%) [6]: 4% | Population Healthy Nuclei (%) [6]: 86% | Population Hoechst High Intensity Objects (%) [6]: 3% | Population Membrane Permeable-Phenotype (%) [6]: 0% | Population Mitochondria Different-Phenotype (%) [6]: 10% | Population Mitotic Cells (%) [6]: 85% | Population Normal (%) [6]: 96% | Population Pyknosed Nuclei (%) [6]: 9% | Population Tubulin-Different-Phenotype (%) [6]: 12% | Total Cell Count [6]: 73 | Population Apoptotic (%) [7]: 78% | Population Fragmented Nuclei (%) [7]: 24% | Population Healthy Nuclei (%) [7]: 43% | Population Hoechst High Intensity Objects (%) [7]: 4% | Population Membrane Permeable-Phenotype (%) [7]: 50% | Population Mitochondria Different-Phenotype (%) [7]: 96% | Population Mitotic Cells (%) [7]: 21% | Population Normal (%) [7]: 95% | Population Pyknosed Nuclei (%) [7]: 32% | Population Tubulin-Different-Phenotype (%) [7]: 79% | Total Cell Count [7]: 174 | Population Apoptotic (%) [8]: 89% | Population Fragmented Nuclei (%) [8]: 11% | Population Healthy Nuclei (%) [8]: 67% | Population Hoechst High Intensity Objects (%) [8]: 6% | Population Membrane Permeable-Phenotype (%) [8]: 59% | Population Mitochondria Different-Phenotype (%) [8]: 100% | Population Mitotic Cells (%) [8]: 10% | Population Normal (%) [8]: 93% | Population Pyknosed Nuclei (%) [8]: 20% | Population Tubulin-Different-Phenotype (%) [8]: 86% | Total Cell Count [8]: 78 | Population Apoptotic (%) [9]: 45% | Population Fragmented Nuclei (%) [9]: 7% | Population Healthy Nuclei (%) [9]: 78% | Population Hoechst High Intensity Objects (%) [9]: 4% | Population Membrane Permeable-Phenotype (%) [9]: 2% | Population Mitotic Cells (%) [9]: 54% | Population Normal (%) [9]: 95% | Population Pyknosed Nuclei (%) [9]: 14% | Population Tubulin-Different-Phenotype (%) [9]: 6% | Total Cell Count [9]: 181 | Population Apoptotic (%) [10]: 0% | Population Fragmented Nuclei (%) [10]: 6% | Population Healthy Nuclei (%) [10]: 87% | Population Hoechst High Intensity Objects (%) [10]: 5% | Population Membrane Permeable-Phenotype (%) [10]: 8% | Population Mitochondria Different-Phenotype (%) [10]: 12% | Population Mitotic Cells (%) [10]: 100% | Population Normal (%) [10]: 94% | Population Pyknosed Nuclei (%) [10]: 5% | Population Tubulin-Different-Phenotype (%) [10]: 11% | Total Cell Count [10]: 69 | Population Apoptotic (%) [11]: 84% | Population Fragmented Nuclei (%) [11]: 23% | Population Healthy Nuclei (%) [11]: 30% | Population Hoechst High Intensity Objects (%) [11]: 9% | Population Membrane Permeable-Phenotype (%) [11]: 38% | Population Mitochondria Different-Phenotype (%) [11]: 96% | Population Mitotic Cells (%) [11]: 15% | Population Normal (%) [11]: 90% | Population Pyknosed Nuclei (%) [11]: 45% | Population Tubulin-Different-Phenotype (%) [11]: 73% | Total Cell Count [11]: 239 | Population Apoptotic (%) [12]: 73% | Population Fragmented Nuclei (%) [12]: 9% | Population Healthy Nuclei (%) [12]: 53% | Population Hoechst High Intensity Objects (%) [12]: 16% | Population Membrane Permeable-Phenotype (%) [12]: 49% | Population Mitochondria Different-Phenotype (%) [12]: 100% | Population Mitotic Cells (%) [12]: 26% | Population Normal (%) [12]: 83% | Population Pyknosed Nuclei (%) [12]: 37% | Population Tubulin-Different-Phenotype (%) [12]: 67% | Total Cell Count [12]: 122
